Results reported in ChEMBL document CHEMBL5252671, “Design, synthesis and evaluation of the anti-breast cancer activity of 1,3-oxazolo[4,5-d]pyrimidine and 1,3-oxazolo[5,4-d]pyrimidine derivatives” (2023).

Columns and labels:
Format in all cases: functional
T47D [1] = experiment: Anticancer activity against human T47D cells measured at 48 hrs; conditions: for CC50: read-out: LC50 (the source's name)
How it was run: (§1)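 NCI DTP five-dose screen on the breast subpanel: compound at 0.01, 0.1, 1, 10 and 100 μM for 48 h. Cell density read by sulforhodamine B (protein content). GI50, TGI and LC50 were derived from the T, T0 and C optical densities using the NCI formulas.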

BT-549 [2] = experiment: Antiproliferative activity against human BT-549 cells assessed as inhibition of cell growth at 1 X 10^-5 M measured for 48 hrs by sulforhodamine B assay relative to control; conditions: BT-549, 48 h, dose 1 10^-5M
How it was run: (§2)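 NCI one-dose screen. Cells were seeded at 5000-40000/well in RPMI 1640 with 5% FBS and 2 mM L-glutamine and preincubated 24 h at 37 °C in 5% CO2. Compound was added at 10⁻⁵ M for 48 h. Cells were then fixed with 10% TCA, stained with sulforhodamine B, washed with 1% acetic acid, solubilized in 10 mM Tris and read as OD at 510 nm.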

BT-549 [3] = experiment: Anticancer activity against human BT-549 cells measured at 48 hrs; how it was run: as §1
MDA-MB-468 [4] = experiment: Anticancer activity against human MDA-MB-468 cells measured at 48 hrs; how it was run: as §1
MDA-MB-231 [5] = experiment: Anticancer activity against human MDA-MB-231 cells measured at 48 hrs; how it was run: as §1
Hs-578T [6] = experiment: Antiproliferative activity against human Hs-578T cells assessed as inhibition of cell growth at 1 X 10^-5 M measured for 48 hrs by sulforhodamine B assay relative to control; conditions: dose 1 10^-5M; how it was run: as §2
MDA-MB-231 [7] = experiment: Antiproliferative activity against human MDA-MB-231 cells assessed as inhibition of cell growth at 1 X 10^-5 M measured for 48 hrs by sulforhodamine B assay relative to control; conditions: MDA-MB-231, 48 h, dose 1 10^-5M; how it was run: as §2
Hs-578T [8] = experiment: Anticancer activity against human Hs-578T cells measured at 48 hrs; how it was run: as §1
MCF7 [9] = experiment: Anticancer activity against human MCF7 cells measured at 48 hrs; how it was run: as §1
T47D [10] = experiment: Antiproliferative activity against human T47D cells assessed as inhibition of cell growth at 1 X 10^-5 M measured for 48 hrs by sulforhodamine B assay relative to control; conditions: dose 1 10^-5M; how it was run: as §2
MDA-MB-468 [11] = experiment: Antiproliferative activity against human MDA-MB-468 cells assessed as inhibition of cell growth at 1 X 10^-5 M measured for 48 hrs by sulforhodamine B assay relative to control; conditions: MDA-MB-468, 48 h, dose 1 10^-5M; how it was run: as §2
MCF7 [12] = experiment: Antiproliferative activity against human MCF7 cells assessed as inhibition of cell growth at 1 X 10^-5 M measured for 48 hrs by sulforhodamine B assay relative to control; conditions: MCF7, 48 h, dose 1 10^-5M; how it was run: as §2

| Structure (SMILES) | GI50 (T47D [1]) | TGI (T47D [1]) | inhibition at 10 µM (BT-549 [2]) | GI50 (BT-549 [3]) | TGI (BT-549 [3]) | GI50 (MDA-MB-468 [4]) | LC50 (concentration giving 50% net cell kill) (MDA-MB-468 [4]) | TGI (MDA-MB-468 [4]) | GI50 (MDA-MB-231 [5]) | LC50 (concentration killing 50% of starting cells) (MDA-MB-231 [5]) | TGI (MDA-MB-231 [5]) | inhibition at 10 µM (Hs-578T [6]) | inhibition at 10 µM (MDA-MB-231 [7]) | GI50 (Hs-578T [8]) | TGI (Hs-578T [8]) | GI50 (MCF7 [9]) | LC50 (concentration giving 50% net cell kill) (MCF7 [9]) | TGI (MCF7 [9]) | inhibition at 10 µM (T47D [10]) | inhibition at 10 µM (MDA-MB-468 [11]) | further results |
| --- | --- | --- | --- | --- | --- | --- | --- | --- | --- | --- | --- | --- | --- | --- | --- | --- | --- | --- | --- | --- | --- |
| Cc1ccc(-c2nc3nc(-c4ccc(F)cc4)nc(N4CCNCC4)c3o2)cc1 | 2300 nM | 6.92 µM | 1% | 13600 nM | 30.1 µM | 1740 nM | 6.56 µM | 3.38 µM | 1860 nM | 7.09 µM | 3.63 µM | 106% | 129% | 2060 nM | 5.12 µM | 1660 nM | 7.4 µM | 3.51 µM | 127% | 46% | CC50 (T47D [1]): > 100 µM; LC50 (concentration giving 50% net cell kill) (BT-549 [3]): 66.8 µM; LC50 (50% lethal concentration) (Hs-578T [8]): 37 µM; inhibition at 10 µM (MCF7 [12]): 174% |
| Cc1ccc(-c2nc3nc(-c4ccc(F)cc4)nc(N4CCCNCC4)c3o2)cc1 | 1850 nM | 3.94 µM | 177% | 1660 nM | 3.37 µM | 1580 nM | 6.41 µM | 3.18 µM | 1630 nM | 5.91 µM | 3.11 µM | 176% | 185% | 1780 nM | 3.69 µM | 1230 nM | 7.14 µM | 2.96 µM | 164% | 176% | LC50 (concentration giving 50% net cell kill) (BT-549 [3]): 6.85 µM; LC50 (50% lethal concentration) (Hs-578T [8]): 7.63 µM; inhibition at 10 µM (MCF7 [12]): 172% |
| Cc1ccc(-c2nc(N3CCNCC3)c3oc(-c4ccccc4)nc3n2)cc1 | 1810 nM | 3.83 µM | 15% | 13800 nM | 31.6 µM | 1810 nM | 7.98 µM | 3.8 µM | 1620 nM | 5.77 µM | 3.06 µM | 72% | 179% | 2530 nM | 7.69 µM | 1850 nM | 7.6 µM | 3.75 µM | 158% | 131% | CC50 (T47D [1]): 8.07 µM; LC50 (concentration giving 50% net cell kill) (BT-549 [3]): 72.7 µM; LC50 (50% lethal concentration) (Hs-578T [8]): > 100 µM; inhibition at 10 µM (MCF7 [12]): 175% |
| c1ccc(-c2nc(N3CCCNCC3)c3nc(-c4ccccc4)oc3n2)cc1 | 1780 nM | 3.64 µM | 5% | 1780 nM | 3.29 µM | 1720 nM | 6.57 µM | 3.37 µM | 1720 nM | 5.99 µM | 3.21 µM | 16% | 103% | 1860 nM | 3.94 µM | 1670 nM | 6.67 µM | 3.34 µM | 53% | 153% | CC50 (T47D [1]): 7.42 µM; LC50 (50% lethal concentration) (Hs-578T [8]): 8.34 µM; inhibition at 10 µM (MCF7 [12]): 167% |
| Cc1ccc(-c2nc(N3CCNCC3)c3oc(-c4ccc(C)cc4)nc3n2)cc1 | 11400 nM | 37.4 µM | 17% | 1710 nM | 3.32 µM | 2130 nM | 13.5 µM | 4.77 µM | 1740 nM | 6.81 µM | 3.44 µM | 1% | 172% | 2270 nM | 5.83 µM | 1720 nM | 7.86 µM | 3.68 µM | 63% | 133% | CC50 (T47D [1]): > 100 µM; LC50 (concentration giving 50% net cell kill) (BT-549 [3]): 6.48 µM; LC50 (50% lethal concentration) (Hs-578T [8]): > 100 µM; inhibition at 10 µM (MCF7 [12]): 173% |
| Cc1ccc(-c2nc3nc(-c4ccc(Cl)cc4)nc(N4CCCNCC4)c3o2)cc1 | 1940 nM | 4.14 µM | 1% | 1900 nM | 3.61 µM | 1780 nM | 6.59 µM | 3.42 µM | 1870 nM | 6.21 µM | 3.37 µM | 151% | 176% | 1930 nM | 4.17 µM | 1700 nM | 6.75 µM | 3.39 µM | 136% | 154% | CC50 (T47D [1]): 8.84 µM; LC50 (concentration giving 50% net cell kill) (BT-549 [3]): 6.86 µM; LC50 (50% lethal concentration) (Hs-578T [8]): 9.02 µM; inhibition at 10 µM (MCF7 [12]): 179% |
| Cc1ccc(-c2nc(N3CCCNCC3)c3oc(-c4ccccc4)nc3n2)cc1 | 2020 nM | 4 µM | 19% | 1620 nM | 3.14 µM | 1550 nM | 6.75 µM | 3.24 µM | 1770 nM | 6.06 µM | 3.27 µM | 130% | 192% | 1940 nM | 4.22 µM | 1590 nM | 7.45 µM | 3.44 µM | 167% | 176% | CC50 (T47D [1]): 7.94 µM; LC50 (50% lethal concentration) (Hs-578T [8]): 9.21 µM; inhibition at 10 µM (MCF7 [12]): 175% |
| Cc1ccc(-c2nc3nc(-c4ccc(Br)cc4)nc(N4CCCNCC4)c3o2)cc1 | 3060 nM | 13.9 µM | 1% | 16000 nM | 34.6 µM | 3980 nM | 52.5 µM | 15.9 µM | 1930 nM | 8.5 µM | 4.05 µM | 130% | 157% | 17200 nM | 37.1 µM | 1780 nM | 6.91 µM | 3.51 µM | 108% | 165% | CC50 (T47D [1]): 65.5 µM; LC50 (concentration giving 50% net cell kill) (BT-549 [3]): 75 µM; LC50 (50% lethal concentration) (Hs-578T [8]): 80.2 µM; inhibition at 10 µM (MCF7 [12]): 176% |
| Cc1ccc(-c2nc3nc(-c4ccccc4)nc(N4CCCNCC4)c3o2)cc1 | 1720 nM | 3.5 µM | 72% | 1630 nM | 3.19 µM | 1590 nM | 7.04 µM | 3.35 µM | 1810 nM | 6.1 µM | 3.32 µM | 118% | 187% | 1830 nM | 4.02 µM | 1480 nM | 8.29 µM | 3.5 µM | 145% | 168% | CC50 (T47D [1]): 7.1 µM; LC50 (concentration giving 50% net cell kill) (BT-549 [3]): 6.25 µM; LC50 (50% lethal concentration) (Hs-578T [8]): 8.85 µM; inhibition at 10 µM (MCF7 [12]): 178% |
| c1ccc(-c2nc(N3CCNCC3)c3nc(-c4ccccc4)oc3n2)cc1 | 1940 nM | 4.19 µM | 3% | 1670 nM | 3.24 µM | 1930 nM | 6.94 µM | 3.66 µM | 1670 nM | 6.13 µM | 3.2 µM | 11% | 181% | 1870 nM | 4.11 µM | 1700 nM | 7.54 µM | 3.58 µM | 157% | 137% | LC50 (concentration giving 50% net cell kill) (BT-549 [3]): 6.27 µM; LC50 (50% lethal concentration) (Hs-578T [8]): 9.05 µM; inhibition at 10 µM (MCF7 [12]): 169% |
| Cc1ccc(-c2nc3nc(-c4ccccc4)nc(N4CCNCC4)c3o2)cc1 | 350 nM | 1.51 µM | 172% | 1720 nM | 3.2 µM | 290 nM | 4.84 µM | 1.18 µM | 260 nM | 2.61 µM | 0.67 µM | 151% | 179% | 2020 nM | 4.22 µM | 330 nM | 5.74 µM | 1.45 µM | 168% | 187% | CC50 (T47D [1]): 6.33 µM; LC50 (concentration giving 50% net cell kill) (BT-549 [3]): 5.99 µM; inhibition at 10 µM (MCF7 [12]): 166% |
